Runt-SMMHC FRET – Runt domain-CBFb-SMMHC interaction inhibition. Cerulean-Runt/Venus-CBFb-SMMHC FRET ratio 530/480, 1 h. 0.74% of 220,000 active. inhibition, % at 20 µM. AID 1434;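 active means mean inhibition across duplicate retests at 20 µM reaching about 50%, limit read from the data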;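 further: inhibitors lower the FRET ratio by blocking Runt binding to CBFb-SMMHC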
eIF4E-4G inh – inhibitors of eIF4E and eIF4G interaction in translation initiation; inhibition, % at 21.7 µM; P63073+Q04637; TR-FRET eIF4E-eIF4GI(517-606) binding, 2 h; AID 782; 0.37% of 220,000 active;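 active means inhibition above about 30%, limit read from the data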
PERK inh – blocks human PERK kinase | Q9NZJ5 | CHO PERK-DD fusion, SEAP luminescence translation reporter | inhibition, % at 5.6 µM | 0.17% of 220,000 active;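 active means inhibition above the mean inhibition of all tested compounds plus 3 SD, set separately per screening campaign, cut at about 2.9% in these data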;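 further: PERK kinase domain activated by AP20187 dimerizer at 100 nM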
RanGTP-Impb inh – inhibitors of RanGTP-importin-beta interaction, primary screen, biochemical, FRET, CFP-Ran, YFP-importin-beta, homogeneous. cell-free CFP-Ran/YFP-importin-beta FRET ratio. inhibition, % (concentration not given with the values). 1.1% of 300,000 active. AID 2216;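 active means more than half of the replicate wells show a fall in the fluorescence ratio signal beyond about 16%, limit read from the data, passing the limit was not always enough; inconclusive means exactly half of the replicate wells pass the set limit; inactive means fewer than half of replicates pass the limit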
Runt-CBFb FRET – Runt domain-CBFb interaction inhibition. AID 1496. 0.46% of 220,000 active. Cerulean-Runt/Venus-CBFb FRET ratio 530/480, 1 h. Q01196+Q13951. inhibition, % at 20 µM;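 active means inhibition over about 50% at 20 µM in the single-dose screen, limit read from the data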
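System: Cerulean-labeled Runt domain protein | Quantity: 100 nM of each labeled protein | Schedule: 1 h compound exposure, room temperature | Detection: Fluorescence energy transfer, 422 nm excitation, 530/480 nm emission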
Hck-Nef inh – blocks Nef-activated human Hck kinase; AID 463187; 0.68% of 220,000 active; inhibition, % at 20 µM; Recombinant Hck-YEEI plus Nef, Z-Lyte FRET kinase assay;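 active means Hck-Nef kinase inhibition above about 50%, limit read from the data; inactive means inhibition below that limit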
Target sequence (P08631 whole entry, looked up): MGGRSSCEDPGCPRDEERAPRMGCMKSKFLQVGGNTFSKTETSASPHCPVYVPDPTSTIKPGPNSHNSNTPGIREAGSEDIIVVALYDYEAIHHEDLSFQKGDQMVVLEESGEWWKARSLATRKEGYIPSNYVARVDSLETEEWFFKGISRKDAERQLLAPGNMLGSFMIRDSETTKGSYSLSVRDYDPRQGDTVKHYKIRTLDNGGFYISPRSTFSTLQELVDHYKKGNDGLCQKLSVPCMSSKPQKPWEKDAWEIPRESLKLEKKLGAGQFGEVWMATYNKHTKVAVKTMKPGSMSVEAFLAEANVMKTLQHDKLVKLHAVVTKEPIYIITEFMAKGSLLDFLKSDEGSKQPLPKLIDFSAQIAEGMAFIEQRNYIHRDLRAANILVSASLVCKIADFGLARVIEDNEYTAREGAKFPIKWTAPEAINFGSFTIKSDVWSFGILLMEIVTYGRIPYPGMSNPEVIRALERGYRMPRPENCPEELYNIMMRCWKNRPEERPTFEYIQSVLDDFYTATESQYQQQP
Large screens that a line does not name were inactive; [ ] = another dose, or the depositor's remark. An excerpt weighted towards active compounds, which were near 2.2% of everything screened.

CCc1ccc2c(CSc3nnnn3C)cc(=O)oc2c1	none
CCOC(=O)C1CCN(C(=O)c2ccc3nc(-c4ccc(OC)cc4)c(-c4ccc(OC)cc4)nc3c2)CC1	RanGTP-Impb inh 23.9 (no result: Runt-SMMHC FRET, eIF4E-4G inh, PERK inh, Runt-CBFb FRET, Hck-Nef inh)
COCCCNC(=O)c1c(N)n(-c2ccc(S(N)(=O)=O)cc2)c2nc3ccccc3nc12	Runt-SMMHC FRET 82, RanGTP-Impb inh 61, Runt-CBFb FRET 57
Cc1ccc(/C=N/NC(=O)c2nnn(-c3nonc3N)c2-c2cccs2)cc1	RanGTP-Impb inh 189 (no result: Runt-SMMHC FRET, eIF4E-4G inh, PERK inh, Runt-CBFb FRET, Hck-Nef inh)
COc1ccc(C2CC(Cn3cc(C#N)c(=O)n(C)c3=O)ON2C)cc1 (stereo not drawn)	none
COc1ccc(C2CC(=O)N3CN(Cc4ccco4)CSC3=C2C#N)cc1 (stereo not drawn)	none
COc1cccc(NC(=O)COc2ccc(N3CC(C(=O)NCC(C)C)CC3=O)cc2)c1 (stereo not drawn)	eIF4E-4G inh 72
O=C1C/C(=C\c2c(F)cccc2Cl)N2CCC1CC2	RanGTP-Impb inh 53
Cc1ccccc1Cn1nc(C)c(NC(=O)c2cc(-c3cccs3)on2)c1C	none
Cc1cccn2c(=O)c3cc(C#N)c(=NC(=O)c4cccs4)n(CC(C)C)c3nc12	Runt-SMMHC FRET 88, RanGTP-Impb inh 151
O=c1c(Oc2ccccc2Br)c(C(F)(F)F)oc2c(CN3CCCC3)c(O)ccc12	RanGTP-Impb inh 50.8
Cc1cccc(NS(=O)(=O)c2ccc(C(=O)N3CCCC3)cc2)c1C	none (no result: Runt-SMMHC FRET, eIF4E-4G inh, PERK inh, Runt-CBFb FRET, Hck-Nef inh)
CC1=[N+](CC(=O)c2ccccc2)CCn2cccc21	RanGTP-Impb inh 20
COc1ccc(-c2cc(C(F)(F)F)n3nc(C(=O)NCc4ccco4)c(Cl)c3n2)cc1	none
Cc1ccnc(NS(=O)(=O)c2cc(C(F)(F)F)ccc2Cl)c1	PERK inh 3.4
CCC1=[N+](CC(=O)c2ccc(C)cc2)CCn2cccc21	none
O=C(N/N=C/c1cn(Cc2ccccc2)c2ccccc12)c1cccnc1	none
O=C(CSc1nc2c([nH]c3ccccc32)c(=O)n1-c1cccc(Cl)c1)N1CCOCC1	RanGTP-Impb inh inconclusive, Hck-Nef inh 52.6 (no result: Runt-CBFb FRET)
COC(=O)c1ccc(CSc2n[nH]c(=S)s2)o1	eIF4E-4G inh 33
COc1ccc(C2/C(=C(/O)c3ccc(F)cc3)C(=O)C(=O)N2c2ccccn2)cc1OC (stereo not drawn)	none (no result: Runt-SMMHC FRET, eIF4E-4G inh, PERK inh, Runt-CBFb FRET, Hck-Nef inh)
CC(C)Cn1nc(NC(=O)c2ccco2)c2cc3ccccc3nc21	RanGTP-Impb inh 51
Cc1ccc(OCc2nc(-c3ccccn3)n[nH]2)cc1	eIF4E-4G inh 33.5[fluorescence artefact?]
CCCn1c(=O)[nH]c(=O)c2c(C(=O)OCC)cc(-c3cccs3)nc21	none
O=C(Cn1c(=O)oc2ccccc21)Nc1nc(-c2ccccc2)cs1	none
N#Cc1cc2cc3c(cc2nc1N1CCCCC1)OCCO3	Runt-SMMHC FRET 107, RanGTP-Impb inh 59
COc1ccc(OC)c(C2CC(=O)N3CN(c4ccccc4)CSC3=C2C#N)c1 (stereo not drawn)	Runt-SMMHC FRET 62
C=CCN1C(=O)C(O)(CC(=O)c2ccco2)c2cc(Br)ccc21 (stereo not drawn)	none
CC(=O)N1CCN(c2ccc(NC(=O)c3ccccc3Br)cc2Cl)CC1	none
COc1ccc(OC)c(NC(=O)CSc2nnc(CNC(=O)c3ccccc3F)o2)c1	none (no result: Runt-SMMHC FRET, eIF4E-4G inh, PERK inh, Runt-CBFb FRET, Hck-Nef inh)
O=C(NCC1CCCO1)c1cc2ccccc2nc1Cl (stereo not drawn)	none
N=c1c(C(=O)NCc2ccco2)cc2c(=O)n3ccccc3nc2n1CCc1ccccc1	RanGTP-Impb inh 130.4
CCOC(=O)c1c(NC(=O)CSc2nnnn2CC)sc(C)c1C	RanGTP-Impb inh inconclusive
CN1c2ccccc2C(O)=C(C(=S)Nc2ccccc2)S1(=O)=O	none
Oc1c(Cl)cc(CN2CCCCC2)c2cccnc12	none (no result: Runt-SMMHC FRET, eIF4E-4G inh, PERK inh, Runt-CBFb FRET, Hck-Nef inh)
CN1CCN(S(=O)(=O)c2ccccc2)CC1	none (no result: Runt-SMMHC FRET, eIF4E-4G inh, PERK inh, Runt-CBFb FRET, Hck-Nef inh)
CCN1CCN(CCNC(=O)c2ccc3nc(-c4cccc(C)c4)c(-c4cccc(C)c4)nc3c2)CC1	none (no result: Runt-SMMHC FRET, eIF4E-4G inh, PERK inh, Runt-CBFb FRET, Hck-Nef inh)
CCC(C)NS(=O)(=O)c1ccc(OCC(=O)NCc2ccccn2)cc1 (stereo not drawn)	PERK inh 3.2
CC1=C(C#N)C(=O)N(C2CCS(=O)(=O)C2)C(=O)/C1=C\c1ccco1 (stereo not drawn)	eIF4E-4G inh 62.9, Hck-Nef inh 99.8
Cn1nc(NC(=O)C(F)(F)F)c2ncc(-c3ccc(Cl)cc3)nc21	none
COc1ccc(NC(=O)CN(C)C(=O)CN2C(=O)c3ccc([N+](=O)[O-])cc3C2=O)cc1	none (no result: Runt-SMMHC FRET, eIF4E-4G inh, PERK inh, Runt-CBFb FRET, Hck-Nef inh)
Cc1ccc(C(=O)N2CCCN(c3nc4cc5c(cc4cc3C#N)OCO5)CC2)cc1	RanGTP-Impb inh 113 (no result: Runt-SMMHC FRET, eIF4E-4G inh, PERK inh, Runt-CBFb FRET, Hck-Nef inh)
CC(C)CN(C(=O)CN1CCN(c2ccccc2F)CC1)c1c(N)n(CC(C)C)c(=O)[nH]c1=O	none
COCCCNC(=O)c1c(N)n(/N=C/c2cccs2)c2nc3ccccc3nc12	Runt-SMMHC FRET 58, Runt-CBFb FRET 88
COc1ccc(C)cc1NC(=O)c1cc2c(=O)n3ccccc3nc2n1C	Runt-SMMHC FRET 92 (no result: RanGTP-Impb inh)
CC(C)N1C(=O)CCC1C(=O)NCCc1ccccc1 (stereo not drawn)	none
CCCc1nc2ccc(NC(=O)NCCC(=O)OCC)cc2c(=O)n1Cc1ccc(Cl)cc1	none
CC(=O)N1c2ccc(S(=O)(=O)N3CCC(C(=O)NCc4ccc(N(C)C)cc4)CC3)cc2CC1C (stereo not drawn)	RanGTP-Impb inh 66.7 (no result: Runt-SMMHC FRET, eIF4E-4G inh, PERK inh, Runt-CBFb FRET, Hck-Nef inh)
O=c1c2ccccc2c(C=NC2CCN(Cc3ccccc3)CC2)c(O)n1Cc1ccc2c(c1)OCO2	none
CN1CCc2c(sc(NC(=O)c3ccc(S(=O)(=O)N4CCCCCC4)cc3)c2C(N)=O)C1	RanGTP-Impb inh 57.6 (no result: Runt-SMMHC FRET, eIF4E-4G inh, PERK inh, Runt-CBFb FRET, Hck-Nef inh)
CCCC1C2CN(C(C)C)CC=C2C(C#N)=C(N)C1(C#N)C#N (stereo not drawn)	RanGTP-Impb inh 88.6
CC(C)(C)NC(=O)c1cc(-c2ccc3c(c2)OCO3)nc2ccccc12	none (no result: Runt-SMMHC FRET, eIF4E-4G inh, PERK inh, Runt-CBFb FRET, Hck-Nef inh)
Oc1c(CN2CCOCC2)cc(-c2ccccc2)cc1CN1CCOCC1	none
CCCc1nc2ccccc2c(=O)n1N	PERK inh 3.6
O=C(/C=C/c1ccccc1)N/C(=C\c1ccco1)C(=O)NCCO	none
COC(=O)CC1COc2ccccc2N1C(=O)c1ccc(Cl)cc1 (stereo not drawn)	RanGTP-Impb inh 179
COc1cccc(OC)c1C(=O)Nc1sc2c(c1C(N)=O)CCN(Cc1ccccc1)C2	RanGTP-Impb inh 134 (no result: Runt-SMMHC FRET, eIF4E-4G inh, PERK inh, Runt-CBFb FRET, Hck-Nef inh)
O=C(CS(=O)(=O)Cc1ccccc1)Nc1ccccc1Cl	none
O=c1cnn([C@@H]2O[C@H](CO)[C@@H](O)[C@H]2O)c(=O)[nH]1	eIF4E-4G inh 94
